From ChEMBL document CHEMBL4049426, “Identification of the Clinical Candidate (R)-(1-(4-Fluorophenyl)-6-((1-methyl-1H-pyrazol-4-yl)sulfonyl)-4,4a,5,6,7,8-hexahydro-1H-pyrazolo[3,4-g]isoquinolin-4a-yl)(4-(trifluoromethyl)pyridin-2-yl)methanone (CORT125134): A Selective Glucocorticoid Receptor (GR) Antagonist” (J Med Chem, 2017)

Assays:
[1] = Cmax in Sprague-Dawley CD-1 rat plasma at 3 mg/kg, po administered as cassette dose via gavage measured up to 24 hrs by LC/MS analysis; assay type: ADME, organism-based; design: dose 3 mg/kg, route oral
Procedure, shortened: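 Three male Sprague Dawley CD-1 rats (220-250g) with jugular vein catheters; three test compounds plus a reference dosed together by oral gavage, 3mg/kg each, in DMSO:0.5% methylcellulose 10:90 (0.6mg/mL per compound), 5mL/kg. Plasma sampled pre-dose and at 0.25, 0.5, 1, 2, 4, 6, 8, 24 h; LC/MS.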

androgen receptor = target: T1, androgen receptor (Homo sapiens, UniProt P10275); test: Inhibition of radioligand binding to androgen receptor (unknown origin) at 1 uM relative to control
T1 sequence (P10275 whole entry): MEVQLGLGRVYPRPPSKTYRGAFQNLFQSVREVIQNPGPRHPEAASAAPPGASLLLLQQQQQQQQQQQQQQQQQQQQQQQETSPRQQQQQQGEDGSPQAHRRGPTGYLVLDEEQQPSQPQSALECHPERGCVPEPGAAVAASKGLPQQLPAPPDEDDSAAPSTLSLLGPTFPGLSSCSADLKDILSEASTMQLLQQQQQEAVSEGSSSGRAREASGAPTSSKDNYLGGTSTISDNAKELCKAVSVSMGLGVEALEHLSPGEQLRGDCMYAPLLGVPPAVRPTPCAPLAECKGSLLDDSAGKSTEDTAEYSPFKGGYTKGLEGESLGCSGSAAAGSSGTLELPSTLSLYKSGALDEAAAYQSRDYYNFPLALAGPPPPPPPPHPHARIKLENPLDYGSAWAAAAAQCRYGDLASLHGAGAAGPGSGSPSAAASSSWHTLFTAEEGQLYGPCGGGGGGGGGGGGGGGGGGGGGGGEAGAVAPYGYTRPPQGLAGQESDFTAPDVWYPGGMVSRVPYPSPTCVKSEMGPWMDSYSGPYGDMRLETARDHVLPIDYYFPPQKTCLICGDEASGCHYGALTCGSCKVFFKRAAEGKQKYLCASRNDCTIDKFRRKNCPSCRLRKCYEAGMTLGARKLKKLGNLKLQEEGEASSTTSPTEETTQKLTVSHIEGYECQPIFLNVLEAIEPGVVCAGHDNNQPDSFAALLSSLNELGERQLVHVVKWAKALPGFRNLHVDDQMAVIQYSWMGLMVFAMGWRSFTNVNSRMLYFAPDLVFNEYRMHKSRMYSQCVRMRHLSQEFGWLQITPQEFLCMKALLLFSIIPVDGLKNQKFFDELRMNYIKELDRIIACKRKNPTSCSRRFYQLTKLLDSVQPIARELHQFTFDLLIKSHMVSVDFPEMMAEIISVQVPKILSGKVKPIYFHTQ

[2] = target: T2, Glucocorticoid receptor (Homo sapiens) (UniProt P04150); test: Agonist activity at glucocorticoid receptor in human HepG2 cells assessed as induction of tyrosine amino transferase activity measured after 20 hrs; assay type: cell-based; settings: in the assay text read “primary hepatocytes” for “HepG2 cells”
T2 sequence (whole entry): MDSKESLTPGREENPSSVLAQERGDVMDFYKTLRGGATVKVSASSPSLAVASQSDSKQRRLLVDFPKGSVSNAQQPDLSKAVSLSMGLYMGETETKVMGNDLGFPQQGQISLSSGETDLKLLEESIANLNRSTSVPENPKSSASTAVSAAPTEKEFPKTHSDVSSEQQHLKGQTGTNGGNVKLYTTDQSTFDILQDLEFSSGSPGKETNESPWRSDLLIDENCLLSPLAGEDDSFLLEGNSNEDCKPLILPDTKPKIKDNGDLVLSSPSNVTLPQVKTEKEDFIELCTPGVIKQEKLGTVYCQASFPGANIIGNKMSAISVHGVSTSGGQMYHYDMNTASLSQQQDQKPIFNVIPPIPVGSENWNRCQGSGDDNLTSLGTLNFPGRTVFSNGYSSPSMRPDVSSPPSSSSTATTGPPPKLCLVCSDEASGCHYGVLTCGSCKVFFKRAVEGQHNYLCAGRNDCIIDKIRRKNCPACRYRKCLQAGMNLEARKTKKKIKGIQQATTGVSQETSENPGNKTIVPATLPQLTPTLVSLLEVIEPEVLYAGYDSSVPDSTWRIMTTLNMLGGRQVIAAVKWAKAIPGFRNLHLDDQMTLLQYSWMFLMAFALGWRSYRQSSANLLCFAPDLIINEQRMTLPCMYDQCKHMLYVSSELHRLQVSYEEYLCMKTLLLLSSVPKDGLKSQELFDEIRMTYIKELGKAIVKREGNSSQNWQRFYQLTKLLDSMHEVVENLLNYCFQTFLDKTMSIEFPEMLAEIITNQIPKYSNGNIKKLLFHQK
Procedure, shortened: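 HepG2 cells in charcoal-stripped FBS RPMI, 25,000 cells/well, 24 h; assay media with 10 µM forskolin. 30 min pre-incubation in 0.1% DMSO, then compound (8-point half-log, 10 µM to 0.003 µM final) for 20 h at 37°C. TAT in lysate with tyrosine, alpha-ketoglutarate and pyridoxal phosphate, 2 h at 37°C, KOH stop, A340. EC50 from 4-parameter fit of % activation of basal TAT.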

Cytochrome P450 2C8 = target: T3, Cytochrome P450 2C8 (Homo sapiens, UniProt P10632); test: Inhibition of CYP2C8 (unknown origin)
T3 sequence (P10632 whole entry): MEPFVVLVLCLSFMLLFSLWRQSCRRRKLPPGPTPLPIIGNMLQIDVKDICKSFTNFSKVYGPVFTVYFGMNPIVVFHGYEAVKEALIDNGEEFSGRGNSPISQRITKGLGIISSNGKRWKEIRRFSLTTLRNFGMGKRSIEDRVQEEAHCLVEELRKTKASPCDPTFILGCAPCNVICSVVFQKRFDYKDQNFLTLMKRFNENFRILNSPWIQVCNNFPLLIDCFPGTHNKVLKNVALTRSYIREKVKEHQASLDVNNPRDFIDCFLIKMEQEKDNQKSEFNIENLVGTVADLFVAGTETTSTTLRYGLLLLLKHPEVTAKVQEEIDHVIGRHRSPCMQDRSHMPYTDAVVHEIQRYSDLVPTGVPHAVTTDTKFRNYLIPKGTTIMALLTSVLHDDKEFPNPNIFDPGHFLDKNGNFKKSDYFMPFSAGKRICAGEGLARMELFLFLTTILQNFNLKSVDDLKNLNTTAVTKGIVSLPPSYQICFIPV

Cn1cc(S(=O)(=O)N2CCC3=Cc4c(cnn4-c4ccc(F)cc4)C[C@]3(C(=O)c3cc(C(F)(F)F)ccn3)C2)cn1 [RELACORILANT]
Cmax [1]: 262 ng/mL
inhibition at 1 µM (androgen receptor): < 10%
Emax [2]: 0%
IC50 (Cytochrome P450 2C8): 210 nM
